{"data": "Assay results gathered from unrelated publications", "target": "Serine/threonine-protein kinase PAK 1 (PAK1, Homo sapiens, UniProt Q13153)", "note": "Compare with care: the assays were run in different laboratories."}
{"SMILES": "CN(c1nccc(-c2cnn3ncccc23)n1)C1CC1", "test": "binding", "setting": "1 µM", "remaining binding": "100%"}
{"SMILES": "N#Cc1ccccc1CSc1nnc2c(n1)[nH]c1ccccc12", "test": "binding, competition with immobilised ligand", "setting": "10 µM", "remaining binding": "80%"}
{"SMILES": "C[C@H](c1ccnc(Nc2nc3ccc(-c4cc(N(C)C)ncn4)cc3[nH]2)c1)N1CCN(C(=O)CC(F)(F)F)CC1", "test": "cell-free assay, competition with immobilised ligand", "setting": "0.1 µM", "remaining binding": "77%"}
{"SMILES": "C[C@@H]1CN(c2ccc3ncc(-c4ccc5[nH]nc(C6CC6)c5c4)n3n2)C[C@H](C)O1", "test": "binding, competition with immobilised ligand", "setting": "50 nM", "remaining binding": "100%"}
{"SMILES": "O=C(NCCCN1CCOCC1)c1ccc(Nc2ncc(Cl)c(-c3ccc(Cl)s3)n2)cc1", "test": "binding, competition with immobilised ligand", "setting": "1 µM", "remaining binding": "98%"}
{"SMILES": "COc1ncc2cc3ccccc3nc2c1C#N", "test": "cell-free assay, competition with immobilised ligand", "setting": "5 µM", "remaining binding": "97%"}
{"SMILES": "CC(C)(C)c1ccc(-c2nc(CBr)nn2-c2cccc(O)c2)cc1", "test": "cell-free assay, competition with immobilised ligand", "setting": "10 µM", "remaining binding": "98%"}
{"SMILES": "C[C@@H]1CCN(c2nccc(-c3cnn4ncccc34)n2)C1", "test": "binding", "setting": "1 µM", "remaining binding": "100%"}
{"SMILES": "COc1cnc(Nc2cccc(S(N)(=O)=O)c2)nc1N1CCN(c2ccccc2)CC1", "test": "binding, competition with immobilised ligand", "setting": "1 µM", "remaining binding": "99%"}
{"SMILES": "FC(F)(F)c1ccc2c(c1)nc(-c1cccnc1)n2C1CC1", "test": "cell-free assay, competition with immobilised ligand", "setting": "1 µM", "remaining binding": "100%"}
{"SMILES": "N[C@H]1CCN(c2nccc(-c3cnn4ncccc34)n2)C1", "test": "binding", "setting": "1 µM", "remaining binding": "100%"}
{"SMILES": "CN(C)C(=O)Cn1cc(-c2nc([C@@](C)(c3ccc(-c4cnc(N)nc4)cc3)C3CC3)no2)cn1", "test": "cell-free assay, competition with immobilised ligand", "setting": "1 µM", "remaining binding": "100%"}
{"SMILES": "O=C(NCCCN1CCOCC1)c1ccc(Nc2nccc(-c3cc4ccccc4s3)n2)cc1", "test": "binding, competition with immobilised ligand", "setting": "1 µM", "remaining binding": "84%"}
{"SMILES": "O=C(NCC1CCOCC1)c1n[nH]cc1NC(=O)c1c(F)cccc1F", "test": "binding, competition with immobilised ligand", "setting": "1 µM", "remaining binding": "100%"}
{"SMILES": "Cc1cc(C)c(-n2ccn3nc(-c4cccnc4)cc23)cc1NC(=O)c1cc(C#N)cc(S(F)(F)(F)(F)F)c1", "test": "cell-free assay, competition with immobilised ligand", "setting": "0.1 µM", "remaining binding": "82.2%"}
{"SMILES": "CN(CCCC(F)(F)F)c1nccc(-c2cnn3ncccc23)n1", "test": "binding", "setting": "1 µM", "remaining binding": "98%"}
{"SMILES": "Cc1cnc(Nc2ccc(C(=O)N3CCC(N4CCCC4)CC3)cc2)nc1-c1cc2ccccc2s1", "test": "binding, competition with immobilised ligand", "setting": "1 µM", "remaining binding": "98%"}
{"SMILES": "COc1cc(-c2cn(C3CCc4c(F)cccc4N(CC(F)(F)F)C3=O)nn2)ccc1-n1cnc(C)c1 (centres unmarked)", "test": "cell-free assay, competition with immobilised ligand", "setting": "1 µM", "remaining binding": "93%"}
{"SMILES": "CN(C)c1nccc(-c2cnn3ncccc23)n1", "test": "binding", "setting": "1 µM", "remaining binding": "100%"}
{"SMILES": "CN(C)C(=O)Cn1cc(-c2nc(C3(c4ccc(-c5cnc(N)nc5)cc4)CC3)no2)cn1", "test": "cell-free assay, competition with immobilised ligand", "setting": "1 µM", "remaining binding": "100%"}
{"SMILES": "Nc1ncc2c(n1)-c1c([nH]c3ccc(C#CC4CC4)cc13)CCCC2", "test": "binding, competition with immobilised ligand", "setting": "1 µM", "remaining binding": "83%"}
{"SMILES": "Cc1cnn2ncc(-c3ccnc(N(C)C)n3)c2c1", "test": "binding", "setting": "1 µM", "remaining binding": "71%"}
{"SMILES": "CO[C@@H](C)c1c(Nc2ccc([C@H](N(C)C(=O)C3CCS(=O)(=O)CC3)C(F)(F)F)cc2)cnc2cc(Cl)nn12", "test": "cell-free assay, competition with immobilised ligand", "setting": "1 µM", "remaining binding": "74%"}
